{"source": "ChEMBL document CHEMBL4311940", "about": "“Design, Synthesis, and Biological Evaluation of 4-Methyl Quinazoline Derivatives as Anticancer Agents Simultaneously Targeting Phosphoinositide 3-Kinases and Histone Deacetylases” (J Med Chem, 2019)", "key": {"[1]": {"assay": "Drug level in BALB/c mouse plasma xenografted with human HGC27 cells at 30 mg/kg, ip measured 0.5 hrs post last dose", "format": "ADME, organism-based", "in_short": "(§1)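 HGC-27 xenografted nude mice dosed po (0.5% cmc/Tween 80) or ip (saline); at end of treatment, 0.5 h after final dose, plasma and tumor tissue collected and compound concentration measured (ng/mL plasma, ng/g tumor).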"}, "[2]": {"target": "Phosphatidylinositol 4,5-bisphosphate 3-kinase catalytic subunit gamma isoform (Homo sapiens, UniProt P48736)", "sequence (P48736 whole entry, looked up, the tested form may be a part, canonical isoform)": "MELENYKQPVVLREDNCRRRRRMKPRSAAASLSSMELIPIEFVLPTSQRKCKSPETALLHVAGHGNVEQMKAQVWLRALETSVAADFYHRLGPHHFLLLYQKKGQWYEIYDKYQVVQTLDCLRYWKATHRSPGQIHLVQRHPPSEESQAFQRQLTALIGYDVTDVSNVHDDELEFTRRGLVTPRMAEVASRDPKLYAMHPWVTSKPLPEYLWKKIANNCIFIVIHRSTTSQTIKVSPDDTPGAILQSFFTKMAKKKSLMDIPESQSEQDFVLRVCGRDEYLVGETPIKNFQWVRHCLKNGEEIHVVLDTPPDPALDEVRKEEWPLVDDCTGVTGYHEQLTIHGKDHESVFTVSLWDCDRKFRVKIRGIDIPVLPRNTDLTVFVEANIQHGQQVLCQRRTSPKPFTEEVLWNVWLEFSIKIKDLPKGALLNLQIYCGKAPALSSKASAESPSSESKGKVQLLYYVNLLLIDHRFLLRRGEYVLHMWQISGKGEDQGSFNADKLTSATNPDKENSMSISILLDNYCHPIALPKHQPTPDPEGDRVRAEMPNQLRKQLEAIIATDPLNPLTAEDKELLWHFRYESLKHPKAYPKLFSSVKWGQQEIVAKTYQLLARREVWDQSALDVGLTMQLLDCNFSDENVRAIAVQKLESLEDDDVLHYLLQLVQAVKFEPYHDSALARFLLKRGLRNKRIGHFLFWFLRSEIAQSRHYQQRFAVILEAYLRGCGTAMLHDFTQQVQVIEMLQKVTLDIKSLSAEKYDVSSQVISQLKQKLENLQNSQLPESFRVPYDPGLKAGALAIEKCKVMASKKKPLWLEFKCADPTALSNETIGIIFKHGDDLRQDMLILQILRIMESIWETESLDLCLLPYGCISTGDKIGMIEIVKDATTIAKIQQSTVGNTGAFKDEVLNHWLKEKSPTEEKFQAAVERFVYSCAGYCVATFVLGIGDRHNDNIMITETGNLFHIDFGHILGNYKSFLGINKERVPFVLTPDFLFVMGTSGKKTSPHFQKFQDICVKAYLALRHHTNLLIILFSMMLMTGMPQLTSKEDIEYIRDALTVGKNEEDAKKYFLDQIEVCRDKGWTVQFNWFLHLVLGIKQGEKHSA", "assay": "Binding affinity to wild-type human partial length PIK3CG (S144 to A1102 residues) expressed in mammalian expression system assessed as residual binding level at 1 uM by Kinomescan method relative to control", "in_short": "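Kinomescan binding screen at 1 μM across 97 kinases.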"}, "[3]": {"assay": "Drug metabolism in rat bile assessed as glucuronide metabolite formation at 0.74 mg/kg, iv after 1 hr by LC/MS/MS analysis", "format": "ADME, organism-based", "conditions": "in vivo"}, "Homo sapiens [4]": {"species_on_record": "Homo sapiens", "assay": "Inhibition of PI3K in human HCT116 cells assessed as reduction in AKT phosphorylation at T308 residue at 0.5 to 5 uM after 16 hrs by Western blot analysis", "format": "cell-based", "in_short": "(§2)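 Immunoblot of HCT116 lysates (RIPA). 40 μg protein per lane on 10−12% SDS-PAGE, transferred to nitrocellulose, blocked 0.5 h in 5% milk/TBST. Primary antibodies 1:1000 overnight at 4 °C, secondary 1:1000 for 1 h, bands visualized by enhanced ECL.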"}, "[5]": {"assay": "Drug level in tumor of human HGC27 cells xenografted in BALB/c mouse at 30 mg/kg, ip measured 0.5 hrs post last dose", "format": "ADME, organism-based, Neoplasm", "conditions": "read-out: Drug uptake", "in_short": "as §1"}, "HGC-27 [6]": {"test_system": "HGC-27", "assay": "Antitumor activity against human HGC27 cells xenografted in athymic nude BALB/c mouse assessed as tumor growth inhibition at 30 mpk, ip measured 2 times every week", "format": "functional", "conditions": "HGC-27, ip, read-out: TGI", "in_short": "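HGC-27 xenograft: 2 × 10^6 cells in 0.2 mL saline s.c. right flank of female BALB/c-nu/nu mice (6–8 weeks); randomized at 100–200 mm3. Oral dosing in 0.5% cmc with Tween 80, intraperitoneal in saline; vehicle given orally daily.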"}, "HCT-116": {"test_system": "HCT-116", "assay": "Antitumor activity against human HCT116 cells xenografted in po dosed athymic nude BALB/c mouse assessed as tumor growth inhibition measured 2 times every week", "format": "functional, organism-based", "in_short": "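Female BALB/c-nu/nu mice, 6–8 weeks, given 2 × 10^6 HCT116 cells in 0.2 mL saline s.c. right flank; randomized at 100–200 mm3. Daily oral dosing in 0.5% cmc with Tween 80; vehicle controls.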"}, "Mus musculus": {"test_system": "Mus musculus", "assay": "In vivo inhibition of HDAC in tumor of human HCT116 cells xenografted in athymic nude BALB/c mouse assessed as increase in acetylated histone-H3 expression by DAB staining based immunohistochemistry method", "format": "functional, organism-based", "in_short": "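HCT116 xenograft tumors from treated and vehicle mice stained immunohistochemically for Ki67, acetyl-H3 and p-AKT(S473) (200×); integrated optical density quantified; mean ± SEM, n = 5−7, one-way ANOVA versus vehicle.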"}, "[7]": {"assay": "Toxicity in athymic nude BALB/c mouse xenografted with human HGC27 cells assessed as reduction in body weight at 30 mpk, ip measured 2 times every week relative to control", "format": "organism-based", "design": "scale not given: the % may be the effect or the level left", "conditions": "in vivo, 30 mg/kg"}, "HGC-27 [8]": {"test_system": "HGC-27", "assay": "Antitumor activity against human HGC27 cells xenografted in athymic nude BALB/c mouse assessed as tumor growth inhibition at 100 mpk, po measured 2 times every week", "format": "functional", "conditions": "HGC-27, po, read-out: TGI"}, "[9]": {"assay": "Drug level in tumor of human HGC27 cells xenografted in BALB/c mouse at 100 mg/kg, po measured 0.5 hrs post last dose", "format": "ADME, organism-based, Neoplasm", "conditions": "read-out: Drug uptake", "in_short": "as §1"}, "Homo sapiens [10]": {"species_on_record": "Homo sapiens", "assay": "Inhibition of HDAC/PI3K in human HCT116 cells assessed as increase in cleaved PARP level at 0.5 to 5 uM after 16 hrs by Western blot analysis", "format": "cell-based", "in_short": "as §2"}, "Homo sapiens [11]": {"species_on_record": "Homo sapiens", "assay": "Inhibition of PI3K in human HCT116 cells assessed as reduction in AKT phosphorylation at T308 residue at 0.02 to 0.5 uM after 16 hrs by Western blot analysis", "format": "cell-based", "in_short": "as §2"}, "Homo sapiens [12]": {"species_on_record": "Homo sapiens", "assay": "Selectivity ratio, ratio of IC50 for recombinant human N-terminal FLAG-tagged mTOR (1362 to end amino acids) to IC50 for recombinant human PI3Kalpha"}, "Homo sapiens [13]": {"species_on_record": "Homo sapiens", "assay": "Inhibition of HDAC/PI3K in human HCT116 cells assessed as increase in cleaved caspase-3 level at 0.02 to 0.5 uM after 16 hrs by Western blot analysis", "format": "cell-based", "in_short": "as §2"}, "Homo sapiens [14]": {"species_on_record": "Homo sapiens", "assay": "Selectivity ratio, ratio of IC50 for recombinant human N-terminal FLAG-tagged mTOR (1362 to end amino acids) to IC50 for recombinant human His-tagged PIK3CD/PIK3R1 expressed in baculovirus expression system"}, "[15]": {"target": "PI3-kinase p110-delta/p85-alpha (Homo sapiens, UniProt O00329)", "sequence (P27986 whole entry)": "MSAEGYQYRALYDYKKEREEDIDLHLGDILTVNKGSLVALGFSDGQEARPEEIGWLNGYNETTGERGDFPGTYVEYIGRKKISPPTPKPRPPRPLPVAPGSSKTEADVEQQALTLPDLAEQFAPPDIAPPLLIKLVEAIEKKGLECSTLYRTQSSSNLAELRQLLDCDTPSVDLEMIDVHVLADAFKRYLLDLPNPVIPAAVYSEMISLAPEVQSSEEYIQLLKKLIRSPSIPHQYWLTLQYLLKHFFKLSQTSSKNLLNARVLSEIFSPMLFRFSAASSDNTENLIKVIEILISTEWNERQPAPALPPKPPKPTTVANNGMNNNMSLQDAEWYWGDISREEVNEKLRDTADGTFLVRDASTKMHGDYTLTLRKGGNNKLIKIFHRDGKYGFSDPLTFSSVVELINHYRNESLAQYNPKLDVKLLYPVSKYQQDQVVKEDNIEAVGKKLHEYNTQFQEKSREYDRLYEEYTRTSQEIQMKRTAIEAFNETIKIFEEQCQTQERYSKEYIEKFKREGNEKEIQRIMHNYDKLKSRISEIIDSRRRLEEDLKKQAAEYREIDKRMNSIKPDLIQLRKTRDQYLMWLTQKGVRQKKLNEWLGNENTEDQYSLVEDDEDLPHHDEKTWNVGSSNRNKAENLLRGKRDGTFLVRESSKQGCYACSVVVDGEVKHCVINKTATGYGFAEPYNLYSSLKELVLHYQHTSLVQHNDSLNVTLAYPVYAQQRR", "sequence (O00329 whole entry)": "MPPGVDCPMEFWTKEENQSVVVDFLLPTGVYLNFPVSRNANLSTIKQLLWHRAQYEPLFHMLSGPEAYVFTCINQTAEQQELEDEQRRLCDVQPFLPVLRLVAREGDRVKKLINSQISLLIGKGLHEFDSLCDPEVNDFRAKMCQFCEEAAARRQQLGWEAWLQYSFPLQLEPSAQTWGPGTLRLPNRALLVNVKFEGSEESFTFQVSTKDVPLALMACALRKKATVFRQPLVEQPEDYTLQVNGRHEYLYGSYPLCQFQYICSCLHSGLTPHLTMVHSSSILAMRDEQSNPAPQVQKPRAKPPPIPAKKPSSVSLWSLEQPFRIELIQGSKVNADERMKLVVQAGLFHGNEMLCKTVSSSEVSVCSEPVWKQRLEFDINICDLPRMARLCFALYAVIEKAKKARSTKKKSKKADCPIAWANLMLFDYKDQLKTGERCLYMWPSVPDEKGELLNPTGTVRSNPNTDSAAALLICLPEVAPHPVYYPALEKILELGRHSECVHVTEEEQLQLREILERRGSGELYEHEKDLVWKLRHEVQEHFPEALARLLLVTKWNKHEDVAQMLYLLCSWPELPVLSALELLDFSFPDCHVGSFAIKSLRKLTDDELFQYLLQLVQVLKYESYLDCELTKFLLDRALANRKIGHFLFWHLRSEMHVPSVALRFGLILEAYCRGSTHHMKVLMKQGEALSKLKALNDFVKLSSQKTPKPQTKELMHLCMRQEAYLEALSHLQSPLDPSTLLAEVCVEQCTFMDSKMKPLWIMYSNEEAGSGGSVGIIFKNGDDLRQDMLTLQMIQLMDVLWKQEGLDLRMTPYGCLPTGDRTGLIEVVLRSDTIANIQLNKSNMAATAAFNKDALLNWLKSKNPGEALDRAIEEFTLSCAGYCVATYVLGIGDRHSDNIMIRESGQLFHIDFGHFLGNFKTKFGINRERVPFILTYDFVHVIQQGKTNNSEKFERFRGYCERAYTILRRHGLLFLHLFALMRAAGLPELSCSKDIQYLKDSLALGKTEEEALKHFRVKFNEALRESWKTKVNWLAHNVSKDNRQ", "assay": "Inhibition of recombinant human His-tagged PIK3CD/PIK3R1 expressed in baculovirus expression system using PIP2 as substrate incubated for 1 hr by ADP-glo assay"}, "Homo sapiens [16]": {"species_on_record": "Homo sapiens", "assay": "Selectivity ratio, ratio of IC50 for recombinant human His-tagged PIK3CG expressed in baculovirus expression system to recombinant human His-tagged PIK3CD/PIK3R1 expressed in baculovirus expression system"}, "[17]": {"assay": "Selectivity index, ratio of IC50 for human PBMC cells to IC50 for human HCT116 cells", "format": "toxicity", "conditions": "PBMC cells and HCT116 cells, read-out: Ratio IC50", "in_short": "(§3)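 Ratio of IC50s from the MTT assay: PBMC or LO2 cells versus HCT116. Cells seeded at 2000/well, attached overnight at 37 °C, treated 96 h, MTT 4 h, formazan dissolved in DMSO, A570.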"}, "Homo sapiens [18]": {"species_on_record": "Homo sapiens", "assay": "Inhibition of HDAC/PI3K in human HCT116 cells assessed as increase in cleaved PARP level at 0.02 to 0.5 uM after 16 hrs by Western blot analysis", "format": "cell-based", "in_short": "as §2"}, "[19]": {"target": "Histone deacetylase (Homo sapiens) (UniProt Q13547+O15379+Q9UBN7+Q92769+Q9UQL6+Q8WUI4+Q9BY41+Q96DB2+P56524+Q9UKV0+Q969S8)", "assay": "Inhibition of HDAC in human HCT116 cells assessed as increase in acetylated p53 levels after 16 hrs by Western blot analysis", "format": "cell-based", "in_short": "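HCT116 cells lysed in RIPA after washes in cold PBS. 40 μg protein run on 10−12% SDS-PAGE and transferred to nitrocellulose. Membrane blocked in 5% milk/TBST for 0.5 h, primary antibodies 1:1000 overnight at 4 °C, secondary 1:1000 for 1 h, ECL detection.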"}, "[20]": {"target": "Protein deacetylase HDAC6 (Homo sapiens, UniProt Q9UBN7)", "sequence (Q9UBN7 whole entry)": "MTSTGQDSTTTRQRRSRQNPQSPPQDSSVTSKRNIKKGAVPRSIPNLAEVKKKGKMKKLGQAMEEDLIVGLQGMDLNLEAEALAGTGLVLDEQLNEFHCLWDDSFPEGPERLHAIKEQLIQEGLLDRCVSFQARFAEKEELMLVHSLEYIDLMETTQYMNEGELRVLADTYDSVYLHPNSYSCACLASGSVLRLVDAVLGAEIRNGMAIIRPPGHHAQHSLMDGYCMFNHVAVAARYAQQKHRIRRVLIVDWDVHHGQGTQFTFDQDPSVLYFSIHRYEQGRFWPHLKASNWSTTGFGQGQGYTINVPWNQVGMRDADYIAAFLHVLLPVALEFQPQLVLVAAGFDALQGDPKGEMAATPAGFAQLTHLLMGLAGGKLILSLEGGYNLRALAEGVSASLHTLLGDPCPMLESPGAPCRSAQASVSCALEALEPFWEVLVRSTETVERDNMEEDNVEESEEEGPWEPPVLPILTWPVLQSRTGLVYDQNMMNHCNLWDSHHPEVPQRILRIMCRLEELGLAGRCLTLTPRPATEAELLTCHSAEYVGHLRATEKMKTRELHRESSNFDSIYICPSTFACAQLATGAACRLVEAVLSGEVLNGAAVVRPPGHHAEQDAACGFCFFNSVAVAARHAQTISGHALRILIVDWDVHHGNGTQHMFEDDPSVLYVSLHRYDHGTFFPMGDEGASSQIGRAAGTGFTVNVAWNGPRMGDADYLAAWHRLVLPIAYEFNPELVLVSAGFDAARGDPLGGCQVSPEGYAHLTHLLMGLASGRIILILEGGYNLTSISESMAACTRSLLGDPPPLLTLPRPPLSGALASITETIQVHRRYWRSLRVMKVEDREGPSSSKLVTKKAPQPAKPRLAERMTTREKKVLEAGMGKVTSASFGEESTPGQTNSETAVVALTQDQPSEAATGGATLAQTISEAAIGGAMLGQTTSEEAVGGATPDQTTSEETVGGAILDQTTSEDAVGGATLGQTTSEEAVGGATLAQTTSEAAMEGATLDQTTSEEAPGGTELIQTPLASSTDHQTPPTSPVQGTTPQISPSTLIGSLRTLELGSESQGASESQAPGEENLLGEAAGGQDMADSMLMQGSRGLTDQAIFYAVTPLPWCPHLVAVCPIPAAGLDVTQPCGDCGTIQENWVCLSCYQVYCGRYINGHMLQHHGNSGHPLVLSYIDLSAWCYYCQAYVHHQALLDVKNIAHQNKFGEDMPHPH", "assay": "Inhibition of HDAC6 (unknown origin) using Ac-peptide as substrate preincubated for 15 mins followed by substrate addition and measured after 1 hr"}, "[21]": {"assay": "Selectivity index, ratio of IC50 for human LO2 cells to IC50 for human HCT116 cells", "format": "toxicity", "conditions": "LO2 cells and HCT116 cells, read-out: Ratio IC50", "in_short": "as §3"}}, "note": "The source made the active and inactive calls. The rule behind the calls is not given here."}
{"smiles": "COc1ncc(-c2cc(OCCCCCCC(=O)NO)c3ncnc(C)c3c2)cc1F", "values": [{"measurement": "concentration at 0.5 h", "setting": "[1]", "value": 577, "unit": "ng/mL"}, {"measurement": "Activity", "setting": "[2]", "value": 1.4, "unit": "%"}, {"measurement": "Drug metabolism", "setting": "[3]", "value": "Metabolite_Detected"}, {"measurement": "inhibition", "setting": "Homo sapiens [4]", "value": "Active"}, {"measurement": "concentration at 0.5 h", "setting": "[5]", "value": 370, "unit": "ng/g"}, {"measurement": "inhibition in vivo at 30 mg/kg", "setting": "HGC-27 [6]", "value": 62.6, "unit": "%"}, {"measurement": "Activity", "setting": "HCT-116", "value": "Dose-dependent effect"}, {"measurement": "inhibition", "setting": "Mus musculus", "value": "Dose-dependent effect"}, {"measurement": "Activity", "setting": "[7]", "value": 20, "unit": "%"}, {"measurement": "inhibition in vivo at 100 mg/kg", "setting": "HGC-27 [8]", "value": 15.2, "unit": "%"}, {"measurement": "concentration at 0.5 h", "setting": "[9]", "value": 36.6, "unit": "ng/g"}, {"measurement": "inhibition", "setting": "Homo sapiens [10]", "value": "Active"}]}
{"smiles": "COc1ccc(-c2cc(OCCN(C)c3ncc(C(=O)NO)cn3)c3ncnc(C)c3c2)cn1", "values": [{"measurement": "inhibition", "setting": "Homo sapiens [11]", "value": "Active"}, {"measurement": "Ratio IC50", "setting": "Homo sapiens [12]", "value": "> 27"}, {"measurement": "inhibition", "setting": "Homo sapiens [13]", "value": "Active"}, {"measurement": "Ratio IC50", "setting": "Homo sapiens [14]", "value": "> 27"}, {"measurement": "IC50", "setting": "[15]", "value": 29, "unit": "nM"}, {"measurement": "Ratio IC50", "setting": "Homo sapiens [16]", "value": "> 5"}, {"measurement": "selectivity ratio", "setting": "[17]", "value": 8240}, {"measurement": "inhibition", "setting": "Homo sapiens [18]", "value": "Active"}, {"measurement": "inhibition", "setting": "[19]", "value": "Dose-dependent effect"}, {"measurement": "IC50", "setting": "[20]", "value": 17, "unit": "nM"}, {"measurement": "selectivity ratio", "setting": "[21]", "value": 1430}]}
